Experimental data of several laboratories.
Organism: Severe acute respiratory syndrome coronavirus 2

SMILES | test | test system | conditions | measurement | result
Cn1cnc(Cn2c(=O)[nH]/c(=N\c3cc4cn(C)nc4cc3Cl)n(Cc3cc(F)c(F)cc3F)c2=O)n1 | viral replication, inhibitor, qPCR |  | 48 h | EC50 | 0.023 µM
CCOC(=O)c1ncc2[nH]c3cccc(OC(C)C)c3c2c1C | viral replication, inhibitor | Vero C1008 | 1 µM | inhibition | 40.6%
Cc1ccc(NC(=O)c2cc3c(=O)n4cccc(C)c4nc3n2C)cc1Cl | viral replication | Vero | 10 µM | inhibition | 94.8%
CCCN1CCC=C(c2cc(-c3ccc(C)cc3)no2)C1 | viral replication, inhibitor | A549-ACE2 |  | IC50 | 2.88 µM
O=C(/C=C/c1ccc(O)c(O)c1/C=C/c1ccc(O)c(O)c1)O[C@H](Cc1ccc(O)c(O)c1)C(=O)O | cytopathic effect, inhibitor | Vero C1008 | 1.562 µM | inhibition | 0%
O=C(Nc1ccccc1F)c1cc2c(=O)n3ccccc3nc2n1Cc1ccccc1 | viral replication | Vero | 10 nM | inhibition | 50.8%
O=C(O)c1c(Nc2cccc(F)c2)[nH]c2cc(Cl)ccc2c1=O | viral entry, inhibitor | NCI-H1299 | pseudovirus | EC50 | 0.69 µM
CCc1ccc(NC(=O)c2cc3c(=O)n4ccccc4nc3n2C)cc1 | viral replication | Vero | 1 µM | inhibition | 89.3%
COc1cc2nc(N3CCCN(C)CC3)nc(NC3CCN(Cc4ccccc4)CC3)c2cc1OC | viral replication, inhibitor | A549-ACE2 |  | IC50 | 0.479 µM
C=C[C@@](C)(/C=C/c1ccc(O)cc1)CCC=C(C)C | cytopathic effect | Vero C1008 | 25 µM | inhibition | 0%
CCC(CC)COC(=O)[C@H](C)N[P@](=O)(OC[C@H]1O[C@@](C#N)(c2ccc3c(N)ncnn23)[C@H](O)[C@@H]1O)Oc1ccccc1 | viral replication | Vero | 1 µM | inhibition | 95.2%
CN[C@@H](C)C(=O)N[C@H](C(=O)N1CCC[C@H]1C(=O)Nc1sc(-c2ncco2)nc1-c1ccccc1)C1CCCCC1 | viral replication, inhibitor | Vero C1008 | 1 µM | inhibition | 42.2%
CCCCCCCCCCCCCCCCOCCCOP(=O)(O)OC[C@H]1O[C@@](C#N)(c2ccc3c(N)ncnn23)[C@H](O)[C@@H]1O | viral replication, inhibitor, qPCR | Vero C1008 |  | EC50 | 0.63 µM
COc1ccc(C[C@@H]2c3cc(Oc4cc(C[C@@H]5c6cc(O)c(OC)cc6CCN5C)ccc4O)c(OC)cc3CCN2C)cc1 | cytopathic effect | Vero C1008 | 12.5 µM | inhibition | 0%
Cn1c(C(=O)Nc2ccc3c(c2)OCCO3)cc2c(=O)n3ccccc3nc21 | viral replication | Vero | 1 nM | inhibition | 5.41%
CC(C)=CCc1c(O)ccc(C(=O)/C=C/c2ccc(O)cc2)c1O | cytopathic effect | Vero C1008 | 100 µM | inhibition | 90%
CCCCCCCCCCCCCCCCCCOC[C@H](COP(=O)(O)OC[C@H]1O[C@@](C#N)(c2ccc3c(N)ncnn23)[C@H](O)[C@@H]1O)OCc1ccccc1 | viral replication, inhibitor, qPCR | Vero C1008 | 48 h | EC90 | 0.16 µM
Cc1cc(NC(=O)c2cc3c(=O)n4cccc(C)c4nc3n2C)ccc1Br | viral replication | Vero | 1 nM | inhibition | 5.51%
O=C(O[C@@H]1Cc2c(O)cc(O)cc2O[C@@H]1c1cc(O)c(O)c(O)c1)c1cc(O)c(O)c(O)c1 | cytopathic effect, inhibitor | Vero C1008 | 3.125 µM | inhibition | 0%
